In one assay the test system is Botrytis cinerea. Briefly: Antifungal activity against Botryotinia fuckeliana in cucumber seedlings assessed as reduction in gray mold measured after 4 days by pot test. In kind it is functional. In short, it runs like this: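 Emulsifiable-concentrate formulations were diluted in water and foliar-sprayed to run-off onto cotyledon-stage seedlings. Plants were held 1 day in the greenhouse, then inoculated with agar gel carrying B. cinerea and kept 4 more days at 20°C, humid and dark. Infection degree was scored against untreated controls. pED50 is the negative log of the molar concentration giving 50% control.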

The test system of another assay is Blumeria graminis. Kind of assay: Antifungal activity against Blumeria graminis in wheat seedlings assessed as reduction in powdery mildew at 20 degC measured after 10 days by pot test. In kind it is functional.

The structures appear in SMILES notation.

For `CC(C)(C)/C(=C/c1ccc(Cl)cc1)C(=O)n1ccnc1`, the pED50 worked out at 4.82 in the assay with Botrytis cinerea and 5.92 in the assay on Blumeria graminis.
As for `CC(C)(C)/C(=C\c1ccc(Cl)cc1)C(=O)n1ccnc1`, the figures for the pED50 in the assay with Botrytis cinerea and in the assay with Blumeria graminis were 2.92 and 3.52, respectively.
The like results for `CC(C)(C)/C(=C/c1ccccc1)C(=O)n1ccnc1` were, in that order, 3.4 and 4.17.
Consider `CC(C)(C)/C(=C/c1ccc(Br)cc1)C(=O)n1ccnc1`, for which the pED50 with Botrytis cinerea worked out at 4.63; in the assay on Blumeria graminis, 5.96.
In the same order, the values of `CC(C)(C)/C(=C/c1ccc(C(F)(F)F)cc1)C(=O)n1ccnc1` are 3.04 and 4.19.
In the same order, the values of `CC(C)(C)/C(=C/c1ccc(C#N)cc1)C(=O)n1ccnc1` are 4.4 and 5.89.
The like results for `Cc1ccc(/C=C(\C(=O)n2ccnc2)C(C)(C)C)cc1` were, in that order, 3.43 and 3.92.

The values are drawn from ChEMBL document CHEMBL3046092, “Synthesis and fungicidal activity of 1-(alpha-tert-butylcinnamoyl)imidazoles” (2002).
